In ChEMBL document CHEMBL1128344 (J Med Chem, 1995):

Target: T1, Epidermal growth factor receptor (Homo sapiens, UniProt P00533)
Assay: Inhibition of EFGR tyrosine kinase from A431 cells
Type: cell-based
Details: A-431
In short: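 Enzyme source was the native EGFR complex in plasma membrane vesicles shed from cultured A431 epidermoid carcinoma cells. Kinase activity was measured as ³²P incorporation from added [γ-³²P]ATP into a 6:3:1 random copolymer of glutamate, alanine and tyrosine.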

T1 sequence (P00533 whole entry): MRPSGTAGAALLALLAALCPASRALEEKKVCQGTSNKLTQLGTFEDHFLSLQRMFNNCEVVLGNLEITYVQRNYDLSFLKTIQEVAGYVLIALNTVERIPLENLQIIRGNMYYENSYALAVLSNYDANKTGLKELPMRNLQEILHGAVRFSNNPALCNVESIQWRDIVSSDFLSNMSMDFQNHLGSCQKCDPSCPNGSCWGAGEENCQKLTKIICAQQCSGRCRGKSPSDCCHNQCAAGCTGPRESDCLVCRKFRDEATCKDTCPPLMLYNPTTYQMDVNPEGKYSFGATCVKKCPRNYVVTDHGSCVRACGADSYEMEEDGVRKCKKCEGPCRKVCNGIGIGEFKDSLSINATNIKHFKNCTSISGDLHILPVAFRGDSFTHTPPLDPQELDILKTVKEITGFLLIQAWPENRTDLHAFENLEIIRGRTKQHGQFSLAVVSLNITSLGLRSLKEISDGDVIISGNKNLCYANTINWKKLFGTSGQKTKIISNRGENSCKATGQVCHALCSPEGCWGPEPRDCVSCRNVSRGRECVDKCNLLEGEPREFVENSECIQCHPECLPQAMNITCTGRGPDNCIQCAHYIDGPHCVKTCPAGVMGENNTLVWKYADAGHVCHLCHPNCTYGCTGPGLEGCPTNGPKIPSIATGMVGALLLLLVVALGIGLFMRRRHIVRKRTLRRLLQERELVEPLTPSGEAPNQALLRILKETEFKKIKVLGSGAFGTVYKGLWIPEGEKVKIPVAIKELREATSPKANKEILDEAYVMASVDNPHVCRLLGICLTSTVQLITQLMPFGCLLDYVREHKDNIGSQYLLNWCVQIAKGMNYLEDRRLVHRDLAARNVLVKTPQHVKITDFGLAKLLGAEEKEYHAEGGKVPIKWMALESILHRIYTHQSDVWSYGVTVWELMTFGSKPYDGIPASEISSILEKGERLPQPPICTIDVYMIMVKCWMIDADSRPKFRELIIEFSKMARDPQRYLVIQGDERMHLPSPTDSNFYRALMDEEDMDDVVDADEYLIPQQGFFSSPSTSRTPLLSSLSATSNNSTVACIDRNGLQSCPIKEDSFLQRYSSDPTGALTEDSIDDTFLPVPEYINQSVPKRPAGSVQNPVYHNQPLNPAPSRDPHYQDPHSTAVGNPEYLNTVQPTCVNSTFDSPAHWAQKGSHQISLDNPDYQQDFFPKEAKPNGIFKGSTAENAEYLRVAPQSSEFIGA

Row | SMILES | FC50 [µM]
1 | CC1C(=S)N(C)c2ccccc21 (configuration not stated) | > 100
2 | CN1C(=S)C(C(=O)Nc2ccccc2)c2ccccc21 (configuration not stated) | 1
3 | CN1C(=S)C(C(=O)c2ccco2)c2ccccc21 (configuration not stated) | > 100
4 | CN1C(=S)C(C(=O)c2ccc(C(=O)O)cc2)c2ccccc21 (configuration not stated) | 8.7
5 | CC(=O)C1C(=S)N(C)c2ccccc21 (configuration not stated) | > 100
6 | CN(C)CCCn1c(SSc2c(C(=O)Nc3ccccc3)c3ccccc3n2CCCN(C)C)c(C(=O)Nc2ccccc2)c2ccccc21 | 26
7 | CN1C(=S)C(C(=O)c2ccccc2)c2ccccc21 (configuration not stated) | > 100
8 | COC(=O)c1ccc(C(=O)C2C(=S)N(C)c3ccccc32)cc1 (configuration not stated) | > 100

Target: T1, Epidermal growth factor receptor
Assay: Inhibitory concentration compound against EFGR tyrosine kinase obtained from plasma membrane vesicles from cultured A431 cells
Type: cell-free, A-431
Details: not given

Row | SMILES | IC50 [µM]
9 | Cn1c(SSc2c(C(=O)NCc3ccccc3)c3ccccc3n2C)c(C(=O)NCc2ccccc2)c2ccccc21 | 1.7
10 | NC(Cc1c(SSc2[nH]c3ccccc3c2CC(N)C(=O)NCc2ccccc2)[nH]c2ccccc12)C(=O)NCc1ccccc1 (configuration not stated) | 3.3
11 | Cn1c(SSc2c(C(=O)Nc3ccccc3)c3ccccc3n2C)c(C(=O)Nc2ccccc2)c2ccccc21 | 10.9
12 | COC(=O)c1cccc(NC(=O)c2c(SSc3c(C(=O)Nc4cccc(C(=O)OC)c4)c4ccccc4n3C)n(C)c3ccccc23)c1 | > 100
13 | CNC(=O)c1c(SSc2c(C(=O)NC)c3ccccc3n2C)n(C)c2ccccc12 | 1.8
14 | Cn1c(SSc2c(C(=O)Nc3ccccn3)c3ccccc3n2C)c(C(=O)Nc2ccccn2)c2ccccc21 | 47
15 | CNC(=O)c1c(SSc2[nH]c3ccccc3c2C(=O)NC)[nH]c2ccccc12 | 6.1
16 | CCn1c(SSc2c(C(=O)Nc3ccccc3)c3ccccc3n2CC)c(C(=O)Nc2ccccc2)c2ccccc21 | > 100
17 | Cn1c(SSc2c(C(=O)c3ccco3)c3ccccc3n2C)c(C(=O)c2ccco2)c2ccccc21 | 7.7
18 | Cn1c(SSc2c(C(=O)Nc3cccnc3)c3ccccc3n2C)c(C(=O)Nc2cccnc2)c2ccccc21 | > 100
19 | O=C(Nc1ccccc1)c1c(SSc2[nH]c3ccccc3c2C(=O)Nc2ccccc2)[nH]c2ccccc12 | 100
20 | Cc1ccc(S(=O)(=O)c2c(SSc3[nH]c4ccccc4c3S(=O)(=O)c3ccc(C)cc3)[nH]c3ccccc23)cc1 | 28.7
21 | O=C(NCc1ccccc1)c1c(SSc2[nH]c3ccccc3c2C(=O)NCc2ccccc2)[nH]c2ccccc12 | 15
22 | CN(C(=O)c1c(SSc2c(C(=O)N(C)c3ccccc3)c3ccccc3n2C)n(C)c2ccccc12)c1ccccc1 | > 100
23 | Cn1c(SSc2c(C(=O)Nc3cccs3)c3ccccc3n2C)c(C(=O)Nc2cccs2)c2ccccc21 | > 100
24 | Cc1c(SSc2c(C)c3ccccc3n2C)n(C)c2ccccc12 | > 100
25 | c1ccc(-c2c(SSc3[nH]c4ccccc4c3-c3ccccc3)[nH]c3ccccc23)cc1 | 100
26 | CN(C)CCNC(=O)c1c(SSc2c(C(=O)NCCN(C)C)c3ccccc3n2C)n(C)c2ccccc12 | 17.5
27 | Cn1c(SSc2c(C(=O)c3ccccc3)c3ccccc3n2C)c(C(=O)c2ccccc2)c2ccccc21 | > 100
28 | Cn1c(SSc2c(C(=O)Nc3ccncc3)c3ccccc3n2C)c(C(=O)Nc2ccncc2)c2ccccc21 | > 100
29 | COC(=O)c1ccc(NC(=O)c2c(SSc3c(C(=O)Nc4ccc(C(=O)OC)cc4)c4ccccc4n3C)n(C)c3ccccc23)cc1 | > 100
30 | COC(=O)c1ccccc1NC(=O)c1c(SSc2c(C(=O)Nc3ccccc3C(=O)OC)c3ccccc3n2C)n(C)c2ccccc12 | > 100

Test system: not listed separately
Assay: Inhibition of v-src from baculovirus culture
Details: not given
In short: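 pp60v-src from v-src baculovirus-infected insect cells, bound via monoclonal antibody to 0.65 μm latex beads. Activity was measured as ³²P incorporation from [γ-³²P]ATP into poly[(glu)4(tyr)1] substrate.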

Row | SMILES | IC50 [µM]
31 | CC1C(=S)N(C)c2ccccc21 (configuration not stated) | > 100
32 | CN1C(=S)C(C(=O)Nc2ccccc2)c2ccccc21 (configuration not stated) | 10
33 | CN1C(=S)C(C(=O)c2ccco2)c2ccccc21 (configuration not stated) | 10.8
34 | CC(=O)C1C(=S)N(C)c2ccccc21 (configuration not stated) | > 50
35 | CN(C)CCCn1c(SSc2c(C(=O)Nc3ccccc3)c3ccccc3n2CCCN(C)C)c(C(=O)Nc2ccccc2)c2ccccc21 | 5.6

Target: not listed separately
Assay: Inhibitory concentration of the against pp60v-src tyrosine kinase obtained from v-src baculovirus-infected insect cells
Details: not given

Row | SMILES | IC50 [µM]
36 | Cn1c(SSc2c(C(=O)Nc3ccccc3)c3cc(C(F)(F)F)ccc3n2C)c(C(=O)Nc2ccccc2)c2cc(C(F)(F)F)ccc21 | 5.8
37 | Cn1c(SSc2c(C(=O)Nc3ccccc3)c3ccccc3n2C)c(C(=O)Nc2ccccc2)c2ccccc21 | 3.2
